Here are results for 16 compounds from ChEMBL document CHEMBL2086366, “Chemical optimization of new ligands of the low-density lipoprotein receptor as potential vectors for central nervous system targeting” (J Med Chem, 2012).

Where a SMILES comes first, the peptide text is derived from it. Bridges are numbered along the chain shown (N, C = ends).

Sequence of Low-density lipoprotein receptor (Homo sapiens) (P01130 whole entry, the tested form may be a part): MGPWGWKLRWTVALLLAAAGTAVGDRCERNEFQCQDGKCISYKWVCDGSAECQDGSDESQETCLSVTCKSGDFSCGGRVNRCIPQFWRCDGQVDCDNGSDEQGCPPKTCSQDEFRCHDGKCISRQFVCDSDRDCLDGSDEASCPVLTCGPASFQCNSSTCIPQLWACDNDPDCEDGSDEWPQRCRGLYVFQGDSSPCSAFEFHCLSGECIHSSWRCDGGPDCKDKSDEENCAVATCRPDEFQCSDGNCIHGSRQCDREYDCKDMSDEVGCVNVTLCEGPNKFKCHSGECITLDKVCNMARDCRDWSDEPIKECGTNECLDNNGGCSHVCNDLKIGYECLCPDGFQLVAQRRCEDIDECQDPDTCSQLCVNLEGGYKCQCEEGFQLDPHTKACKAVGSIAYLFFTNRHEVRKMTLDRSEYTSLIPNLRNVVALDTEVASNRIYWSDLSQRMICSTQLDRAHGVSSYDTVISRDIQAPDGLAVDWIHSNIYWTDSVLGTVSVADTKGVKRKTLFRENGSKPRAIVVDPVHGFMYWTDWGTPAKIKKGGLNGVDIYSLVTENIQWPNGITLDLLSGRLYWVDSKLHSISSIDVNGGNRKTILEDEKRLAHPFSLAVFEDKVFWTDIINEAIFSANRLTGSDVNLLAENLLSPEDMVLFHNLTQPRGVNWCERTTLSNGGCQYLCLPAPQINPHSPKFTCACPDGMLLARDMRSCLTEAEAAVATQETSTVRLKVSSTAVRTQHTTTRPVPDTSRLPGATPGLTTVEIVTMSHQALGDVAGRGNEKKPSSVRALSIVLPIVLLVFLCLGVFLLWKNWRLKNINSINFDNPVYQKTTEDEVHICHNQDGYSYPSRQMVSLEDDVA

Test system in the first series: not listed separately
Kind of series: Half life in Swiss mouse plasma. The class given is ADME, cell-free.
Details: not given; call rule not given here
The essentials: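 Peptide in 0.9% NaCl was spiked into freshly collected Swiss mouse blood at 2 μM nominal (n = 3) and kept at 37 °C for 0, 0.5, 1, 2, 5 and 8 h. Plasma was separated, acidified with formic acid, and protein precipitated with acetonitrile. Analysis was by LC-MS/MS (positive ESI), LLOQ 25-50 nM.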
As for `CSCC[C@@H]1NC(=O)[C@@H](NC(C)=O)C(C)(C)SSC[C@@H](C(N)=O)NC(=O)CN(C)C(=O)[C@H](CCCNC(=N)N)NC(=O)[C@H](CC(C)C)NC(=O)[C@H](CCCNC(=N)N)NC(=O)[C@@H]2CSCN2C1=O`, the half-life (in general, how long it takes for the measured level to halve) was 2.9 h.
On the same count and under the same terms, as for `CSCC[C@@H]1NC(=O)[C@H](NC(C)=O)C(C)(C)SSC[C@@H](C(N)=O)NC(=O)CNC(=O)[C@H](CCCNC(=N)N)NC(=O)[C@H](CC(C)C)NC(=O)[C@H](CCCNC(=N)N)NC(=O)[C@@H]2CCCCN2C1=O`, the figure is 1.7 h.
As to `CSCC[C@@H]1NC(=O)[C@H](NC(C)=O)CSSC[C@@H](C(N)=O)NC(=O)CN(C)C(=O)[C@H](CCCNC(=N)N)NC(=O)[C@H](CC(C)C)NC(=O)[C@H](CCCNC(=N)N)NC(=O)[C@@H]2CSCN2C1=O`, the half-life is 2.26 h.
In turn, `CSCC[C@@H]1NC(=O)[C@H](NC(C)=O)CSSC[C@@H](C(N)=O)NC(=O)CNC(=O)[C@H](CCCNC(=N)N)NC(=O)[C@H](CC(C)C)NC(=O)[C@H](CCCNC(=N)N)NC(=O)[C@@H]2CCCN2C1=O` gave a half-life of 3.03 h.
Take `CSCC[C@@H]1NC(=O)[C@@H](NC(C)=O)CSSC[C@@H](C(N)=O)NC(=O)CNC(=O)[C@H](CCCNC(=N)N)NC(=O)[C@H](CC(C)C)NC(=O)[C@H](CCCNC(=N)N)NC(=O)[C@@H]2CCCN2C1=O`: the half-life is 1.47 h.
Same read-out and setting: the result for `CSCC[C@@H]1NC(=O)[C@@H](NC(C)=O)C(C)(C)SSC[C@@H](C(N)=O)NC(=O)CNC(=O)[C@H](CCCNC(=N)N)NC(=O)[C@H](CC(C)C)NC(=O)[C@H](CCCNC(=N)N)NC(=O)[C@@H]2CCCCN2C1=O` reads 2.99 h.
With `CSCC[C@@H]1NC(=O)[C@H](NC(C)=O)CSSC[C@@H](C(N)=O)NC(=O)CNC(=O)[C@H](CCCNC(=N)N)NC(=O)[C@H](CC(C)C)NC(=O)[C@H](CCCNC(=N)N)NC(=O)[C@@H]2CSCN2C1=O`, the half-life is 1.8 h.

A further series has as its target Low-density lipoprotein receptor (Homo sapiens) (UniProt P01130). Briefly: Displacement of S-tagged Ac-DSGL[CMPRLRGC]cDPR-NH2 from human DsRed2-fused LDLR expressed in CHO cells at 10 uM after 1 hr by FRET assay. The class given is cell-based.
Details: not given
The gist of the method: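 CHO cells stably expressing hLDLR-DsRed2 (Ham-F12, 5% FBS, Geneticin) at 800 000 cells/well were incubated in triplicate with S-tagged reference peptide (10 μM) plus test peptide (10 μM) in Ham-F12/1% BSA, 1 h, 37 °C. Scrambled and untagged peptide controls were included; values are means of at least three points.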
As for `CSCC[C@@H]1NC(=O)[C@@H](NC(=O)[C@H](CC(C)C)NC(=O)[C@H](C)NC(=O)[C@H](CO)NC(=O)[C@H](CC(=O)O)NC(C)=O)CSSC[C@@H](C(=O)N[C@@H](CC(=O)O)C(=O)N2CCC[C@H]2C(=O)N[C@@H](CCCNC(=N)N)C(N)=O)NC(=O)CNC(=O)[C@H](CCCNC(=N)N)NC(=O)[C@H](CC(C)C)NC(=O)[C@H](CCCNC(=N)N)NC(=O)[C@@H]2CCCN2C1=O` (Ac-DSALCMPRLRGCDPR-NH2; disulfide 5-12), the inhibition (as a rule, the change of the read-out against control, counted positive when it falls) came to 58%.
On the same count and under the same terms, as for `CSCC[C@@H]1NC(=O)[C@@H](NC(=O)[C@H](CC(C)C)NC(=O)CNC(=O)[C@H](CO)NC(=O)[C@H](CC(=O)O)NC(C)=O)CSSC[C@@H](C(=O)N[C@@H](CC(=O)O)C(=O)N2CCC[C@H]2C(=O)N[C@@H](CCCNC(=N)N)C(N)=O)NC(=O)[C@H](C)NC(=O)[C@H](CCCNC(=N)N)NC(=O)[C@H](CC(C)C)NC(=O)[C@H](CCCNC(=N)N)NC(=O)[C@@H]2CCCN2C1=O` (Ac-DSGLCMPRLRACDPR-NH2; disulfide 5-12), the figure is 20%.
With `CSCC[C@@H]1NC(=O)[C@@H](NC(=O)[C@H](CC(C)C)NC(=O)CNC(=O)[C@H](CO)NC(=O)[C@H](CC(=O)O)NC(C)=O)CSSC[C@@H](C(=O)N[C@@H](CC(=O)O)C(=O)N2CCC[C@H]2C(=O)N[C@@H](CCCNC(=N)N)C(N)=O)NC(=O)CNC(=O)[C@H](CCCNC(=N)N)NC(=O)[C@H](CC(C)C)NC(=O)[C@H](C)NC(=O)[C@@H]2CCCN2C1=O` (Ac-DSGLCMPALRGCDPR-NH2; disulfide 5-12), the inhibition is 0%.
`CSCC[C@@H]1NC(=O)[C@@H](NC(=O)[C@H](CC(C)C)NC(=O)CNC(=O)[C@H](CO)NC(=O)[C@H](CC(=O)O)NC(C)=O)CSSC[C@@H](C(=O)N[C@@H](CC(=O)O)C(=O)N2CCC[C@H]2C(=O)N[C@@H](CCCNC(=N)N)C(N)=O)NC(=O)CNC(=O)[C@H](CCCNC(=N)N)NC(=O)[C@H](CC(C)C)NC(=O)[C@H](CCCNC(=N)N)NC(=O)[C@@H]2CCCN2C1=O` came in with an inhibition of 55%.
As to `CSCC[C@@H]1NC(=O)[C@@H](NC(C)=O)CSSC[C@@H](C(N)=O)NC(=O)CNC(=O)[C@H](CCCNC(=N)N)NC(=O)[C@@H]2CCCN2C1=O` (Ac-CMPRGC-NH2; disulfide 1-6), the inhibition amounted to 39%.
Regarding `CSCC[C@@H]1NC(=O)[C@@H](NC(=O)[C@H](CC(C)C)NC(=O)CNC(=O)[C@H](CO)NC(=O)[C@H](C)NC(C)=O)CSSC[C@@H](C(=O)N[C@@H](CC(=O)O)C(=O)N2CCC[C@H]2C(=O)N[C@@H](CCCNC(=N)N)C(N)=O)NC(=O)CNC(=O)[C@H](CCCNC(=N)N)NC(=O)[C@H](CC(C)C)NC(=O)[C@H](CCCNC(=N)N)NC(=O)[C@@H]2CCCN2C1=O` (Ac-ASGLCMPRLRGCDPR-NH2; disulfide 5-12), the inhibition is 55%.
Same read-out and setting: the result for `CSCC[C@@H]1NC(=O)[C@@H](NC(=O)[C@H](CC(C)C)NC(=O)CNC(=O)[C@H](CO)NC(=O)[C@H](CC(=O)O)NC(C)=O)CSSC[C@@H](C(=O)N[C@@H](CC(=O)O)C(=O)N2CCC[C@H]2C(=O)N[C@@H](CCCNC(=N)N)C(N)=O)NC(=O)CNC(=O)[C@H](CCCNC(=N)N)NC(=O)[C@H](CC(C)C)NC(=O)[C@H](CCCNC(=N)N)NC(=O)[C@H](C)NC1=O` (Ac-DSGLCMARLRGCDPR-NH2; disulfide 5-12) reads 3%.
Regarding `CSCC[C@@H]1NC(=O)[C@@H](NC(=O)[C@H](CC(C)C)NC(=O)CNC(=O)[C@H](C)NC(=O)[C@H](CC(=O)O)NC(C)=O)CSSC[C@@H](C(=O)N[C@@H](CC(=O)O)C(=O)N2CCC[C@H]2C(=O)N[C@@H](CCCNC(=N)N)C(N)=O)NC(=O)CNC(=O)[C@H](CCCNC(=N)N)NC(=O)[C@H](CC(C)C)NC(=O)[C@H](CCCNC(=N)N)NC(=O)[C@@H]2CCCN2C1=O` (Ac-DAGLCMPRLRGCDPR-NH2; disulfide 5-12), the inhibition is 20%.
The same measure, in the same setting: as for `CC(=O)N[C@@H](CC(=O)O)C(=O)N[C@@H](CO)C(=O)NCC(=O)N[C@@H](CC(C)C)C(=O)N[C@H]1CSSC[C@@H](C(=O)N[C@@H](CC(=O)O)C(=O)N2CCC[C@H]2C(=O)N[C@@H](CCCNC(=N)N)C(N)=O)NC(=O)CNC(=O)[C@H](CCCNC(=N)N)NC(=O)[C@H](CC(C)C)NC(=O)[C@H](CCCNC(=N)N)NC(=O)[C@@H]2CCCN2C(=O)[C@H](C)NC1=O` (Ac-DSGLCAPRLRGCDPR-NH2; disulfide 5-12), the figure is 0%.

For another series, the system named is Mus musculus. Kind of series: Biodistribution in iv dosed dorsal spinal cord of C57-B16 mouse after 10 mins by real time biphoton microscopic analysis. The following applies: in vivo. The series is classed as ADME, organism-based. The gist of the method: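 C57-Bl6 mice (>7 weeks) anesthetized with ketamine-xylazine (100 mg/kg, 10 mg/kg), T13 laminectomy; 200 μL Rhodamine Red-X-labelled peptide (167 μM in DMSO + PBS) given iv, sometimes with 70 kDa fluorescein dextran. Two-photon imaging (840 nm excitation) of superficial dorsal spinal cord (first 100 μm) from 10 min after injection; scrambled peptide and free dye as controls.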
`CSCC[C@@H]1NC(=O)[C@H](NC(C)=O)CSSC[C@@H](C(N)=O)NC(=O)CNC(=O)[C@H](CCCNC(=N)N)NC(=O)[C@H](CC(C)C)NC(=O)[C@H](CCCNC(=N)N)NC(=O)[C@@H]2CCCN2C1=O`: the Drug uptake entry was “Active”.
